Experimental data: ChEMBL document CHEMBL4513216, “Probing the Open Global Health Chemical Diversity Library for Multistage-Active Starting Points for Next-Generation Antimalarials” (ACS Infect Dis, 2020)

Assay: Toxicity liver stage against HepG2, at 10uM
Assay type: cell-based
Parameters: test concentration 10 uM, cell line HepG2-A16-CD81EGFP
Details: human, HepG2-A16-CD81EGFP cells; read-out: INHIBITION
Outline: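 Uninfected HepG2-A16-CD81EGFP cells, 3 × 10^3 per well, 1536-well, plated on prespotted compound at 10 μM final, parasite-free screening media added to match infected plates; puromycin 10 μM positive, DMSO 0.5% negative; run in parallel with 48 h PbLuc assay at 37 °C, 5% CO2; viability by CellTiter-Glo luminescence, normalized to controls.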

Compound | cytotoxicity at 10 µM [%]
Cc1sc2nc(C(F)(F)F)nc(N3CCN(C)CC3)c2c1C | -3.47
CC(C)NC(=O)N1CCN(C(=O)C(C)C)CC2(CC(=O)N(C)C2)C1 (stereo not given) | -0.704
Cc1ccc(CN2CC3(CCNCC3)CCC2=O)c(F)c1F | 4.95
Cc1cc(C)n(C2CCCN(C(=O)c3cccc4c3OCO4)C2)n1 (stereo not given) | -3.88
Cc1nc(COC[C@H]2CC[C@H]3NCC[C@H]3O2)cs1 | -5.64
CC(=O)NCCc1cc2nc(-c3ccncc3)ccn2n1 | 2.95
CCC1=NC(SCC(=O)c2ccc(OC)cc2)c2cc(CC)sc2N1 (stereo not given) | 9.4
CC(C)c1nc(CN2CCCC(O)C2)cs1 (stereo not given) | -7.13
Cc1nnc(NC(=O)CN2CCc3c(nc(C(C)C)n3C)C2)s1 | -1.94
c1cnc(N2CCN(Cc3nnnn3C3CC3)CC2)nc1 | 9.29
O=C(NCc1cc2ccccc2[nH]1)C1CCCN(C(=O)N2CCCC2)C1 (stereo not given) | 6.81
CCCC(=O)N(CCCN1CCOCC1)c1nc2c(Cl)cccc2s1 | -12.8
Cc1noc(C)c1CN(C)C(=O)NC1CCN(c2ncccn2)CC1 | -19.1
Cc1nc(N2CCN(C(=O)C3CCCC3)CC2)c2c(n1)c(C)nn2C | 6.97
O=C(CCC1CCCN(C(=O)CCc2ccc(F)c(F)c2)C1)NC1CC1 (stereo not given) | 2.49
Cc1nn(C)cc1-c1cc(C(F)(F)F)nc(NC2CCN(C)CC2)n1 | 11.7
COc1c(C(=O)NCc2cccnc2)nnn1Cc1ccccc1 | 12.5
c1ccc(CN2CCCC(c3nccnc3-n3ccnc3)C2)cc1 (stereo not given) | -4.56
N#CC1CCN(C(=O)NCCc2ccc(Cl)s2)CC1 | -16.1
COc1ccc(C(=O)CCC(=O)NCc2c(C)noc2C)cc1F | 2.43
O=C(CCn1cncn1)NCCOc1cccc(Cl)c1 | 1.58
Cc1ccc(CNCC2Cn3nnc(-c4cnn(C)c4)c3CO2)o1 (stereo not given) | 2.42
COc1cnc(CSc2nnc(C)s2)cc1OCC(=O)NC(C)(C)C | 9.82

Compound | cytotoxicity at 10 µM [%]
CCCn1ncc(CN2C[C@@H]3CCCN3C[C@@H]2CCSC)c1C | 4.06
CNC(=O)C(C)CNC(=O)c1coc(COc2cccc(F)c2F)n1 (stereo not given) | 5.21
CN1CCC2(CCCN(c3nccc(C(F)(F)F)n3)C2)CC1 | 4.14
CC1N(CC2CC2)C(=O)COC12CCN(C(=O)c1cscn1)CC2 (stereo not given) | -8.04
CC(C)CN(Cc1nc2c(cnn2C)c(=O)[nH]1)C(C)C | -9.96
CC(C)C(NC(=O)Nc1ccc(F)cc1)C(=O)N(C)C (stereo not given) | -10.9
CS(=O)(=O)NCc1cncc2c1CCN(C(=O)N1CCCC1)C2 | 12.8
O=C(Cc1ccccc1F)N1C[C@@H]2COC[C@]2(COc2cccnc2)C1 | 9.29
COc1ccccc1C(=O)N1CCCC1c1ncc2c(n1)CCNC2 (stereo not given) | -12.3
COc1ccc(Cl)cc1NC(=O)CNc1ccn(CC(N)=O)n1 | 13.6
CC(C)Cc1noc(CN2CCN(C(=O)c3ccco3)CC2)n1 | -5.39
CC1(C)CN(C(CNS(N)(=O)=O)c2ccc(Cl)cc2)CCO1 (stereo not given) | 6.88
Cc1ccc2c(c1)C(NC1CCN(C)CC1)CCCO2 (stereo not given) | -8.2
CN1CCC(CNC(=O)c2ccc(O)nc2)c2ccccc21 (stereo not given) | 13.9
O=C(c1ccncc1)N1CCOC2(COCCN(c3cccnc3)C2)C1 (stereo not given) | 6.25
O=c1[nH]nc(CNc2ncc(Cl)cn2)[nH]1 | -5.98
CN(C)C1COC2(CCN(Cc3ccncc3)CC2)C1 (stereo not given) | -69.2
O=C(O)c1cc2c(nc1O)CC(c1cccs1)CC2=O (stereo not given) | 8.32
COc1ccc(CCN2CC(c3nc(CSC)no3)CCC2=O)cc1 (stereo not given) | 3.11
CN1CCC(NC(=O)c2cc(Cl)cc(Br)c2O)C1=O (stereo not given) | 4.84
COc1cccc(CN2C[C@@H]3COC[C@]3(COCc3ccccn3)C2)c1 | -88.8
Cc1cc2nccc(C3CCN(C(=O)c4ccccc4F)CC3)n2n1 | 1.16
